Calls of active or inactive are those of the source. The calls are words filed in the database; no cut-off is given here.
Columns and labels:
[1] = (§1) Inhibition of M-CSF/RANKL-induced osteoclast differentiation in C57BL/6 mouse bone marrow macrophage assessed as reduction in multinucleated TRAP+ cells incubated for 6 days with fresh media replacement on day 3 and measured on day 6 by TRAP staining-based microscopic analysis; assay type: functional, cell-based; conditions: C57BL/6, BMDM
Summary of the method: (§2)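 BMM came from femur and tibia marrow of 5–8-week-old male C57BL/6 mice and were purified over lymphocyte separation medium. Cells, 1 × 10^5 per well, were grown in α-MEM/10% FBS with M-CSF (60 ng/mL) and RANKL (150 ng/mL) for 6 d, medium changed day 3. Compound range was 0.01−100 μM. TRAP+ multinucleated cells were counted on day 6.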

[2] = system: Mus musculus; experiment: Antiosteoporotic activity in ddY mouse model of OVX-induced osteoporosis assessed as increase in cross-sectional thickness in femur bone at 10 mg/kg, po administered once daily via gavage for 4 weeks by microcomputed tomographic analysis; assay type: functional, organism-based
Summary of the method: (§3)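 Female ddY mice were ovariectomized. Oral gavage began 1 week after surgery and ran once daily for 28 d. Vehicle was 300 μL PBS containing 0.5% (v/v) DMSO, also given to sham and OVX controls. Mice were then euthanized and femur and tibia fixed for CT imaging. Values are mean ± SD of four mice.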

[3] = system: Mus musculus; experiment: Antiosteoporotic activity in ddY mouse model of OVX-induced osteoporosis assessed as increase in trabecular thickness in femur bone at 10 mg/kg, po administered once daily via gavage for 4 weeks by microcomputed tomographic analysis; assay type: functional, organism-based; summary of the method: as §3
[4] = Terminal half-life in ICR mouse at 50 mg/kg, po administered via gavage measured up to 8 hrs by LC-MS/HPLC analysis; assay type: ADME, organism-based; conditions: in vivo, read-out: beta t1/2 (converted)
Summary of the method: (§4)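 Six-week-old male ICR mice (n = 3) were kept at 25 ± 2 °C on a 12 h light/dark cycle and dosed iv or po. Total plasma concentration (bound plus unbound) was plotted against time. Terminal T1/2 came from the elimination phase: a two-compartment fit for po dosing and a single-compartment fit for iv dosing.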

[5] = system: Mus musculus; experiment: Antiosteoporotic activity in ddY mouse model of OVX-induced osteoporosis assessed as reduction in trabecular separation in femur bone at 10 mg/kg, po administered once daily via gavage for 4 weeks by microcomputed tomographic analysis; assay type: functional, organism-based; summary of the method: as §3
[6] = AUC (0 to infinity) in ICR mouse at 2 mg/kg, iv measured up to 8 hrs by LC-MS/HPLC analysis; assay type: ADME, organism-based; parameters: dose 2 mg/kg, time infinity, route intravenous; conditions: in vivo
Summary of the method: (§5)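 Six-week-old male ICR mice, housed at 25 ± 2 °C, 60 ± 10% humidity, 12 h light/dark. Dosing was iv at 2 mg/kg or po at 10 and 50 mg/kg. Plasma concentrations were total, bound plus unbound. AUC∞ is from time zero to infinity. F = (AUCpo/AUCiv) × 100. Cmax and AUC∞ are mean ± SD of three mice.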

[7] = Cmax in ICR mouse at 10 mg/kg, po administered via gavage measured up to 8 hrs by LC-MS/HPLC analysis; assay type: ADME, organism-based; parameters: dose 10 mg/kg, route oral; conditions: in vivo; summary of the method: as §5
[8] = Cmax in ICR mouse at 50 mg/kg, po administered via gavage measured up to 8 hrs by LC-MS/HPLC analysis; assay type: ADME, organism-based; parameters: dose 50 mg/kg, route oral; conditions: in vivo; summary of the method: as §5
[9] = Oral bioavailability in ICR mouse at 50 mg/kg administered via gavage measured up to 8 hrs by LC-MS/HPLC analysis; assay type: ADME, organism-based; conditions: in vivo; summary of the method: as §5
[10] = system: MC3T3-E1; experiment: Osteo-blastogenic activity in mouse MC3T3-E1 cells assessed as stimulation of ALP activity at 50 uM supplemented with fresh medium every 3 to 4 days and measured after 14 days relative to control; assay type: functional
Summary of the method: (§6)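 MC3T3-E1 subclone 4 osteoblastic cells were grown in α-MEM at 37 °C under 5% CO2 with compound present during differentiation. ALP activity was read 14 d after induction and expressed as % of untreated cells. Values are mean ± SD of three independent experiments.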

[11] = AUC (0 to infinity) in ICR mouse at 50 mg/kg, po administered via gavage measured up to 8 hrs by LC-MS/HPLC analysis; assay type: ADME, organism-based; parameters: dose 50 mg/kg, time infinity, route oral; conditions: in vivo; summary of the method: as §5
[12] = system: MC3T3-E1; experiment: Osteo-blastogenic activity in mouse MC3T3-E1 cells assessed as stimulation of ALP activity at 10 uM supplemented with fresh medium every 3 to 4 days and measured after 14 days relative to control; assay type: functional; summary of the method: as §6
[13] = Toxicity in ddY mouse model of OVX-induced osteoporosis assessed as increase in body weight at 10 mg/kg, po administered once daily via gavage for 4 weeks measured 5 weeks post OVX-challenge; assay type: organism-based; conditions: in vivo, 840 h
Summary of the method: (§7)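 Dosing of ddY mice began one week after ovariectomy: compound in 300 μL of 0.5% (v/v) DMSO-containing PBS by gavage once daily for 28 d. OVX and sham controls received vehicle. Body weight was compared with sham control 5 weeks after OVX.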

[14] = system: Mus musculus; experiment: Antiosteoporotic activity in ddY mouse model of OVX-induced osteoporosis assessed as increase in ratio of bone volume/trabecular volume in femur bone at 10 mg/kg, po administered once daily via gavage for 4 weeks by microcomputed tomographic analysis; assay type: functional, organism-based; summary of the method: as §3
[15] = AUC (0 to infinity) in ICR mouse at 10 mg/kg, po administered via gavage measured up to 8 hrs by LC-MS/HPLC analysis; assay type: ADME, organism-based; parameters: dose 10 mg/kg, route oral, time infinity; conditions: in vivo; summary of the method: as §5
[16] = Toxicity in ddY mouse model of OVX-induced osteoporosis assessed as increase in body weight at 1 mg/kg, po administered once daily via gavage for 4 weeks measured 5 weeks post OVX-challenge; assay type: organism-based; conditions: in vivo, 840 h; summary of the method: as §7
[17] = Terminal half-life in ICR mouse at 2 mg/kg, iv measured up to 8 hrs by LC-MS/HPLC analysis; assay type: ADME, organism-based; conditions: in vivo, read-out: beta t1/2 (converted); summary of the method: as §4
[18] = system: Mus musculus; experiment: Antiosteoporotic activity in ddY mouse model of OVX-induced osteoporosis assessed as increase in new bone volume in femur bone at 10 mg/kg, po administered once daily via gavage for 4 weeks by microcomputed tomographic analysis; assay type: functional, organism-based; summary of the method: as §3
[19] = system: Mus musculus; experiment: Antiosteoporotic activity in ddY mouse model of OVX-induced osteoporosis assessed as increase in femur bone mineral density at 10 mg/kg, po administered once daily via gavage for 4 weeks by microcomputed tomographic analysis; assay type: functional, organism-based; summary of the method: as §3
[20] = Terminal half-life in ICR mouse at 10 mg/kg, po administered via gavage measured up to 8 hrs by LC-MS/HPLC analysis; assay type: ADME, organism-based; conditions: in vivo, read-out: beta t1/2 (converted); summary of the method: as §4
[21] = Oral bioavailability in ICR mouse at 10 mg/kg administered via gavage measured up to 8 hrs by LC-MS/HPLC analysis; assay type: ADME, organism-based; conditions: in vivo; summary of the method: as §5
[22] = system: Mus musculus; experiment: Antiosteoporotic activity in ddY mouse model of OVX-induced osteoporosis assessed as increase in trabecular number in femur bone at 10 mg/kg, po administered once daily via gavage for 4 weeks by microcomputed tomographic analysis; assay type: functional, organism-based; summary of the method: as §3
[23] = Cytotoxicity against mouse RAW264.7 cells after 24 hrs by MTT assay; assay type: cell-based; conditions: read-out: LD50
Summary of the method: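 RAW264.7 macrophages (preosteoclast line) were kept in DMEM at 37 °C under 5% CO2 and tested without RANKL. MTT read-out of growth and survival, expressed as LD50.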

[24] = as §1, with “cells at 10 uM” for “cells”, “analysis relative to control” for “analysis”; assay type: functional; conditions: C57BL/6, BMDM; summary of the method: as §2

For `COc1ccc(/C=C/C(C)=O)cc1O`, the IC50 [1] was 0.11 µM, the Activity [2] was “Active” and the Activity [3] was “Active”. For the same compound, the half-life [4] was 2.2 h, the Activity [5] was “Active” and the AUC(0-inf) [6] was 0.1 µM·h. It also gave a Cmax [7] of 160 nM, a Cmax [8] of 880 nM and a bioavailability [9] of 29%. It also gave an Activity [10] of 180%, an AUC(0-inf) [11] of 0.72 µM·h and an Activity [12] of 100%. The Activity [13] was “Toxic”, the Activity [14] was “Active” and the AUC(0-inf) [15] was 0.14 µM·h. The Activity [16] was “Toxic”, the half-life [17] was 1 h and the Activity [18] was “Active”. The Activity [19] was “Active”, the half-life [20] was 1.2 h and the bioavailability [21] was 26%. For the same compound, the Activity [22] was “Active” and the CC50 at 24 h [23] was greater than 5000 µM.

In the case of `CC(=O)/C=C/c1ccc(O)c(O)c1`, the inhibition at 10 µM [24] is reported as 100%, the IC50 [1] is reported as 7.8 µM and the Activity [2] is reported as “Active”. For the same compound, the Activity [3] was “Active”, the half-life [4] was 3.1 h and the Activity [5] was “Active”. It also gave an AUC(0-inf) [6] of 0.039 µM·h, a Cmax [7] of 200 nM and a Cmax [8] of 1100 nM. The bioavailability [9] was 76%, the Activity [10] was 280% and the AUC(0-inf) [11] was 0.66 µM·h. The Activity [12] was 120%, the Activity [13] was “Toxic” and the Activity [14] was “Active”. For the same compound, the AUC(0-inf) [15] was 0.14 µM·h, the half-life [17] was 0.4 h and the Activity [18] was “Active”. The Activity [19] was “Active”, the half-life [20] was 2.1 h and the bioavailability [21] was 66%. For the same compound, the Activity [22] was “Active” and the CC50 at 24 h [23] was 500 µM.

From ChEMBL document CHEMBL4364291, “Benzylideneacetone Derivatives Inhibit Osteoclastogenesis and Activate Osteoblastogenesis Independently Based on Specific Structure-Activity Relationship” (J Med Chem, 2019)
